In brackets after ≈: the same amount, converted by molar mass. Activity calls are given as the source filed them. No cut-off for these calls is given here.
biological target: T1, Aurora kinase A (Homo sapiens, UniProt O14965); assay: Inhibition of Aurora A by ELISA; conditions: not given
T1 sequence (O14965 whole entry): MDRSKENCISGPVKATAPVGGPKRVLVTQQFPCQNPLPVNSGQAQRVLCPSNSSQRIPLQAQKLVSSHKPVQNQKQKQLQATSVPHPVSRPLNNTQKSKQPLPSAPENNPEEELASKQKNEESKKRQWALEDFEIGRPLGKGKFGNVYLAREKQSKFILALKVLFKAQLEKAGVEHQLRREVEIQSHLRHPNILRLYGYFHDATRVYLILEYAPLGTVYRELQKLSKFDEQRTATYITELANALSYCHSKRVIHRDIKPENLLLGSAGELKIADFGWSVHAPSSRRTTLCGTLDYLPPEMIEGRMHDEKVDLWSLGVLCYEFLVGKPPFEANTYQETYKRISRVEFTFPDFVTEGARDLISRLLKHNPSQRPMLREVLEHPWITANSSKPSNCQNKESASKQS
In short: (§1)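 ELISA on plates coated with GST fusion carrying histone H3 residues 1-15, blocked with 1 mg/mL I-block. Aurora-A or Aurora-B kinase reacted with compound and 30 μM ATP in kinase buffer with 1 μg/mL I-block; stopped after 40 min with 25 mM EDTA. Phosphorylation read with anti-phospho-histone H3 (Ser10) 6G3 mAb. IC50 from triplicate averages.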

Compound | IC50 [µM]
COc1ccc(Cn2nc(Nc3cc(C)[nH]n3)c3ccccc3c2=O)cc1 | 0.032
Cc1cc(Nc2nn(Cc3ccc(S(C)(=O)=O)cc3)c(=O)c3ccccc23)n[nH]1 | 0.056
Cc1cc(Nc2nn(C(C)C)c(=O)c3ccccc23)n[nH]1 | 0.035
Cc1cc(Nc2nn(Cc3ccc(F)cc3)c(=O)c3ccccc23)n[nH]1 | 0.014
COc1ccc(-n2nc(Nc3cc(C)[nH]n3)c3ccccc3c2=O)cc1 | 0.029
COc1ccc(C(=O)Cn2nc(Nc3cc(C)[nH]n3)c3ccccc3c2=O)cc1 | 0.067
Cc1cc(Nc2nn(CC(C)C)c(=O)c3ccccc23)n[nH]1 | 0.115
Cc1cc(Nc2nn(CC(=O)c3ccccc3)c(=O)c3ccccc23)n[nH]1 | 0.071

More lines, now with the values ahead:

IC50 [µM] | Compound
0.65 | Cc1cc(Nc2n[nH]c(=O)c3ccccc23)n[nH]1
0.27 | Cc1cc(Nc2nn(C)c(=O)c3ccccc23)n[nH]1
0.066 | Cc1cc(Nc2nn(CC(F)(F)F)c(=O)c3ccccc23)n[nH]1
0.093 | CC(=O)Nc1ccc(Cn2nc(Nc3cc(C)[nH]n3)c3ccccc3c2=O)cc1
0.109 | Cc1cc(Nc2nn(Cc3ccc([N+](=O)[O-])cc3)c(=O)c3ccccc23)n[nH]1

biological target: Aurora kinase B (Homo sapiens, UniProt Q96GD4); assay: Inhibition of Aurora B by ELISA; conditions: not given; in short: as §1
Sequence (Q96GD4 whole entry): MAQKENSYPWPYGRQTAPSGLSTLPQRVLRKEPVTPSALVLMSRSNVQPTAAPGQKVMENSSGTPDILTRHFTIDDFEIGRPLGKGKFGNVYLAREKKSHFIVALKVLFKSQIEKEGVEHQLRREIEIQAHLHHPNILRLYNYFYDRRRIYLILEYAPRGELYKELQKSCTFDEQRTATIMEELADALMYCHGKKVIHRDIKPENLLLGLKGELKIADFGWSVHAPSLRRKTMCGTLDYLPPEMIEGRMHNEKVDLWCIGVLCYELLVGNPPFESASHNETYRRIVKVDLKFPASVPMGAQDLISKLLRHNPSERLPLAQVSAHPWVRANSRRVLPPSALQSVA

Compound | IC50 [µM]
Cc1cc(Nc2nn(Cc3ccccc3)c(=O)c3ccccc23)n[nH]1 | > 100
COc1ccc(Cn2nc(Nc3cc(C)[nH]n3)c3ccccc3c2=O)cc1 | 46
Cc1cc(Nc2nn(Cc3ccc(S(C)(=O)=O)cc3)c(=O)c3ccccc23)n[nH]1 | 34
Cc1cc(Nc2nn(C(C)C)c(=O)c3ccccc23)n[nH]1 | 30
Cc1cc(Nc2nn(Cc3ccc(F)cc3)c(=O)c3ccccc23)n[nH]1 | 69
COc1ccc(-n2nc(Nc3cc(C)[nH]n3)c3ccccc3c2=O)cc1 | > 100
COc1ccc(C(=O)Cn2nc(Nc3cc(C)[nH]n3)c3ccccc3c2=O)cc1 | > 100
Cc1cc(Nc2nn(CC(C)C)c(=O)c3ccccc23)n[nH]1 | 34
CC(=O)Nc1ccc(Cn2nc(Nc3cc[nH]n3)c3ccccc3c2=O)cc1 | 34
Cc1cc(Nc2nn(CC(=O)c3ccccc3)c(=O)c3ccccc23)n[nH]1 | > 100

Continued, values first:

IC50 [µM] | Compound
22 | Cc1cc(Nc2n[nH]c(=O)c3ccccc23)n[nH]1
17 | Cc1cc(Nc2nn(C)c(=O)c3ccccc23)n[nH]1
15 | Cc1cc(Nc2nn(CC(F)(F)F)c(=O)c3ccccc23)n[nH]1
15 | CC(=O)Nc1ccc(Cn2nc(Nc3cc(C)[nH]n3)c3ccccc3c2=O)cc1
0.93 | Cc1cc(Nc2nn(Cc3ccc([N+](=O)[O-])cc3)c(=O)c3ccccc23)n[nH]1

tested on: HCT-116; assay: Cytotoxicity against human HCT116 cells after 5 days by celltiter-glo assay; assay type: functional, cell-based; conditions: HCT-116, 120 h

Compound | IC50 [µM]
Cc1cc(Nc2nn(Cc3ccccc3)c(=O)c3ccccc23)n[nH]1 | 1.5
COc1ccc(Cn2nc(Nc3cc(C)[nH]n3)c3ccccc3c2=O)cc1 | 1.2
Cc1cc(Nc2nn(Cc3ccc(S(C)(=O)=O)cc3)c(=O)c3ccccc23)n[nH]1 | 1.7
Cc1cc(Nc2nn(CC(F)(F)F)c(=O)c3ccccc23)n[nH]1 | 1.8
Cc1cc(Nc2nn(C(C)C)c(=O)c3ccccc23)n[nH]1 | 0.4
Cc1cc(Nc2nn(Cc3ccc(F)cc3)c(=O)c3ccccc23)n[nH]1 | 1.4
COc1ccc(-n2nc(Nc3cc(C)[nH]n3)c3ccccc3c2=O)cc1 | 0.7
Cc1cc(Nc2nn(Cc3ccc([N+](=O)[O-])cc3)c(=O)c3ccccc23)n[nH]1 | 1.4
Cc1cc(Nc2nn(C)c(=O)c3ccccc23)n[nH]1 | 5.2
COc1ccc(C(=O)Cn2nc(Nc3cc(C)[nH]n3)c3ccccc3c2=O)cc1 | > 30
CC(=O)Nc1ccc(Cn2nc(Nc3cc(C)[nH]n3)c3ccccc3c2=O)cc1 | 4.2
Cc1cc(Nc2nn(CC(C)C)c(=O)c3ccccc23)n[nH]1 | 1.1
CC(=O)Nc1ccc(Cn2nc(Nc3cc[nH]n3)c3ccccc3c2=O)cc1 | > 30
Cc1cc(Nc2nn(CC(=O)c3ccccc3)c(=O)c3ccccc23)n[nH]1 | 5.44

tested on: COLO 205; assay: Cytotoxicity against human COLO205 cells; assay type: functional, cell-based; conditions: not given

Compound | IC50 [µM]
Cc1cc(Nc2nn(Cc3ccccc3)c(=O)c3ccccc23)n[nH]1 | 4.4
COc1ccc(Cn2nc(Nc3cc(C)[nH]n3)c3ccccc3c2=O)cc1 | 4.2
Cc1cc(Nc2nn(Cc3ccc(S(C)(=O)=O)cc3)c(=O)c3ccccc23)n[nH]1 | 4.5
Cc1cc(Nc2nn(C(C)C)c(=O)c3ccccc23)n[nH]1 | 1.7
Cc1cc(Nc2nn(Cc3ccc(F)cc3)c(=O)c3ccccc23)n[nH]1 | 17
COc1ccc(-n2nc(Nc3cc(C)[nH]n3)c3ccccc3c2=O)cc1 | 3.7
Cc1cc(Nc2nn(C)c(=O)c3ccccc23)n[nH]1 | > 30
COc1ccc(C(=O)Cn2nc(Nc3cc(C)[nH]n3)c3ccccc3c2=O)cc1 | > 30
CC(=O)Nc1ccc(Cn2nc(Nc3cc(C)[nH]n3)c3ccccc3c2=O)cc1 | > 30
Cc1cc(Nc2nn(CC(=O)c3ccccc3)c(=O)c3ccccc23)n[nH]1 | > 30

tested on: MCF7; assay: Cytotoxicity against human MCF7 cells; assay type: functional, cell-based; conditions: not given

Compound | IC50 [µM]
Cc1cc(Nc2nn(Cc3ccccc3)c(=O)c3ccccc23)n[nH]1 | 12.6
COc1ccc(Cn2nc(Nc3cc(C)[nH]n3)c3ccccc3c2=O)cc1 | > 30
Cc1cc(Nc2nn(Cc3ccc(S(C)(=O)=O)cc3)c(=O)c3ccccc23)n[nH]1 | 4.5
Cc1cc(Nc2nn(CC(F)(F)F)c(=O)c3ccccc23)n[nH]1 | 4.5
Cc1cc(Nc2nn(C(C)C)c(=O)c3ccccc23)n[nH]1 | 1.6
Cc1cc(Nc2nn(Cc3ccc(F)cc3)c(=O)c3ccccc23)n[nH]1 | > 30
COc1ccc(-n2nc(Nc3cc(C)[nH]n3)c3ccccc3c2=O)cc1 | 3.6
Cc1cc(Nc2nn(Cc3ccc([N+](=O)[O-])cc3)c(=O)c3ccccc23)n[nH]1 | > 30
Cc1cc(Nc2nn(C)c(=O)c3ccccc23)n[nH]1 | > 30
COc1ccc(C(=O)Cn2nc(Nc3cc(C)[nH]n3)c3ccccc3c2=O)cc1 | > 30
CC(=O)Nc1ccc(Cn2nc(Nc3cc(C)[nH]n3)c3ccccc3c2=O)cc1 | > 30
Cc1cc(Nc2nn(CC(C)C)c(=O)c3ccccc23)n[nH]1 | 4.2
CC(=O)Nc1ccc(Cn2nc(Nc3cc[nH]n3)c3ccccc3c2=O)cc1 | > 30
Cc1cc(Nc2nn(CC(=O)c3ccccc3)c(=O)c3ccccc23)n[nH]1 | > 30

tested on: MCF7; assay: Induction of cell cycle arrest in human MCF7 cells assessed as accumulation at G2/M phase at 10 uM after 24 hrs by immunostaining; assay type: functional, cell-based; conditions: not given

Compound | Activity
Cc1cc(Nc2nn(Cc3ccccc3)c(=O)c3ccccc23)n[nH]1 | Active

tested on: not listed separately; assay: Aqueous solubility of the compound; assay type: physicochemical; conditions: buffer

Compound | solubility [µg/mL]
Cc1cc(Nc2nn(Cc3ccccc3)c(=O)c3ccccc23)n[nH]1 | 1.9 (≈ 5.73 µM)
Cc1cc(Nc2nn(-c3ccccc3)c(=O)c3ccccc23)n[nH]1 | 1.2 (≈ 3.78 µM)
Cc1cc(Nc2nn(C(C)C)c(=O)c3ccccc23)n[nH]1 | 7 (≈ 24.7 µM)

biological target: Cytochrome P450 3A4 (Homo sapiens, UniProt P08684); assay: Inhibition of CYP3A4; assay type: ADME; conditions: not given
Sequence (P08684 whole entry): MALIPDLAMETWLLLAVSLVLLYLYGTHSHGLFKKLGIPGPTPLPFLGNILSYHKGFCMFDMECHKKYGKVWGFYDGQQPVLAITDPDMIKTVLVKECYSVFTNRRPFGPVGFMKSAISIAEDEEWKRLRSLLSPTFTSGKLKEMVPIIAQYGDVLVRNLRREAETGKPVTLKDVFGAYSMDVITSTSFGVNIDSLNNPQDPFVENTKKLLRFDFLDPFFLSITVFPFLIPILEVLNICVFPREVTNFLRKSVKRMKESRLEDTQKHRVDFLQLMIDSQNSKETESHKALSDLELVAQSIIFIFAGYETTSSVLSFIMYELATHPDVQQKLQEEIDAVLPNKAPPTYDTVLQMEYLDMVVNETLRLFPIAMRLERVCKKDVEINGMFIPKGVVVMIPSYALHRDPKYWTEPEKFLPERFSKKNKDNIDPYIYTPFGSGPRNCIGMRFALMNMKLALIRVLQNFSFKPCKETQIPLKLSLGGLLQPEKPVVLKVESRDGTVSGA

Compound | IC50 [µM]
Cc1cc(Nc2nn(Cc3ccccc3)c(=O)c3ccccc23)n[nH]1 | > 50
Cc1cc(Nc2nn(-c3ccccc3)c(=O)c3ccccc23)n[nH]1 | > 50
Cc1cc(Nc2nn(C(C)C)c(=O)c3ccccc23)n[nH]1 | > 50

biological target: Cytochrome P450 2C9 (Homo sapiens, UniProt P11712); assay: Inhibition of CYP2C9; assay type: ADME; conditions: not given
Sequence (P11712 whole entry): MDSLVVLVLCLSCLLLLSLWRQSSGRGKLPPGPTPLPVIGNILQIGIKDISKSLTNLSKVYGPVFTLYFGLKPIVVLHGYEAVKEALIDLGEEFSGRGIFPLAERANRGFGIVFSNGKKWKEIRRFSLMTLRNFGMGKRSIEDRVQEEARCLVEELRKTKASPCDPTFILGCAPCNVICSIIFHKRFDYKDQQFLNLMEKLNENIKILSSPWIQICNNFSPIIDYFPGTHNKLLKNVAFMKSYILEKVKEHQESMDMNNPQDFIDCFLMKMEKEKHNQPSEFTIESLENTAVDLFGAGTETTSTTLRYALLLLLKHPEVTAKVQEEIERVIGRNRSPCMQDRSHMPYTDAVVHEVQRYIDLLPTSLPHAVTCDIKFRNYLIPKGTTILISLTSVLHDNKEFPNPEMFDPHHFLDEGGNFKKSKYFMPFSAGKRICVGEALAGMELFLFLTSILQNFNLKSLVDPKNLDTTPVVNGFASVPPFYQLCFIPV

Compound | IC50 [µM]
Cc1cc(Nc2nn(Cc3ccccc3)c(=O)c3ccccc23)n[nH]1 | 42
Cc1cc(Nc2nn(-c3ccccc3)c(=O)c3ccccc23)n[nH]1 | > 50
Cc1cc(Nc2nn(C(C)C)c(=O)c3ccccc23)n[nH]1 | > 50

biological target: Cytochrome P450 2D6 (Homo sapiens, UniProt P10635); assay: Inhibition of CYP2D6; assay type: ADME; conditions: not given
Sequence (P10635 whole entry): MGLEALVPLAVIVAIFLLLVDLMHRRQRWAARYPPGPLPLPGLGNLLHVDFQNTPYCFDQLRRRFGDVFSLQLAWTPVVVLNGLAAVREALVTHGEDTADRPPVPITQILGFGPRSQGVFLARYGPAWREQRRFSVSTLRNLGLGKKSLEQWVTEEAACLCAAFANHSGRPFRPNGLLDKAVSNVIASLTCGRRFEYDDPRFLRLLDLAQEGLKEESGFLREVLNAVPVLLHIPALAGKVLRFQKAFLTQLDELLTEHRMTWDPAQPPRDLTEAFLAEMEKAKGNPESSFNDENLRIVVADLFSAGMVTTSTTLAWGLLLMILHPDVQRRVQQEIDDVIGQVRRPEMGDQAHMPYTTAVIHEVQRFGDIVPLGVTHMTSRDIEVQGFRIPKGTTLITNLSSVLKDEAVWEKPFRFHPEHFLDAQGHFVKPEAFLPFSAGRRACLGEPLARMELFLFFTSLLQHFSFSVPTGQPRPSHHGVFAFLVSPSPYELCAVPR

Compound | IC50 [µM]
Cc1cc(Nc2nn(Cc3ccccc3)c(=O)c3ccccc23)n[nH]1 | > 50
Cc1cc(Nc2nn(-c3ccccc3)c(=O)c3ccccc23)n[nH]1 | > 50
Cc1cc(Nc2nn(C(C)C)c(=O)c3ccccc23)n[nH]1 | > 50

biological target: hERG (KCNH2) (Homo sapiens, UniProt Q12809); assay: Inhibition of human ERG at 10 uM; conditions: not given
Sequence (Q12809 whole entry): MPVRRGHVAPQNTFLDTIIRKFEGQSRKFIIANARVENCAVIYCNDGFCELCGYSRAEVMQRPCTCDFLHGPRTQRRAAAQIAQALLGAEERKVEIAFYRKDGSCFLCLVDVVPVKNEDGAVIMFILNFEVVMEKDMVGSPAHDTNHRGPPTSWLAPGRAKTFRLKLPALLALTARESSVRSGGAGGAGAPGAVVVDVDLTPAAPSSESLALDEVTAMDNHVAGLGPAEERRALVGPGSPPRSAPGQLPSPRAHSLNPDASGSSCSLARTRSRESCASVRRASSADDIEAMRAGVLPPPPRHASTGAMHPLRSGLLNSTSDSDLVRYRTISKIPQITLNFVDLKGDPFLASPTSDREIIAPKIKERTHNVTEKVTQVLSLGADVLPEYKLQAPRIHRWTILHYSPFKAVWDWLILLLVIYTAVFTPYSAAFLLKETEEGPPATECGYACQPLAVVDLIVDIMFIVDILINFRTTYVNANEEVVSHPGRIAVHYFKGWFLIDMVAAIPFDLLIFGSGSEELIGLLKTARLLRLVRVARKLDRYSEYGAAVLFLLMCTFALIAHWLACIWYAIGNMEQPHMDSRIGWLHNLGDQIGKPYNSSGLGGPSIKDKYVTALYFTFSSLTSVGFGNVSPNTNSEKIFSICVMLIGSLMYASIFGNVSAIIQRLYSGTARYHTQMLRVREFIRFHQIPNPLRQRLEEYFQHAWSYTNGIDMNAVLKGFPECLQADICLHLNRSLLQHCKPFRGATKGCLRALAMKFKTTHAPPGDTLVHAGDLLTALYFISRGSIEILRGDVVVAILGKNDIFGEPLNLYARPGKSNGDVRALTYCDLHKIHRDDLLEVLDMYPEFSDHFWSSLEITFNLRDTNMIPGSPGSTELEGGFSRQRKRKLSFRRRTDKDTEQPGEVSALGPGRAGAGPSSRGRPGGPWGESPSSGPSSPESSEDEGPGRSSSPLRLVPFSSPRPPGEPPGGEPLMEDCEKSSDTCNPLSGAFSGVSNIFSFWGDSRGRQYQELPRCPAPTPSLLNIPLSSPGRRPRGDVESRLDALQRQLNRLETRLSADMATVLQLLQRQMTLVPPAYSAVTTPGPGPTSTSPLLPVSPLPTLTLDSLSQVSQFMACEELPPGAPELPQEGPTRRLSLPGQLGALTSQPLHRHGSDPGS

Compound | inhibition at 10 µM [%]
Cc1cc(Nc2nn(-c3ccccc3)c(=O)c3ccccc23)n[nH]1 | 20

tested on: not listed separately; assay: Clearance in rat hepatocytes measured per 10^6 cells; assay type: ADME, cell-based, Liver, Hepatocyte; conditions: not given

Compound | hepatocyte CLint [µL/min/1e6 cells]
Cc1cc(Nc2nn(Cc3ccccc3)c(=O)c3ccccc23)n[nH]1 | 2.4
Cc1cc(Nc2nn(-c3ccccc3)c(=O)c3ccccc23)n[nH]1 | 2.3

tested on: not listed separately; assay: Clearance in human microsome measured per mg of protein; assay type: ADME; conditions: microsomes

Compound | microsomal CLint [µL/min/mg]
Cc1cc(Nc2nn(Cc3ccccc3)c(=O)c3ccccc23)n[nH]1 | 7.4

tested on: not listed separately; assay: Clearance in mouse microsome measured per mg of protein; assay type: ADME, Liver; conditions: microsomes

Compound | microsomal CLint [µL/min/mg]
Cc1cc(Nc2nn(Cc3ccccc3)c(=O)c3ccccc23)n[nH]1 | 28
Cc1cc(Nc2nn(-c3ccccc3)c(=O)c3ccccc23)n[nH]1 | 15.7

tested on: not listed separately; assay: Selectivity for Aurora A over Aurora B; conditions: not given

Compound | Selectivity ratio
Cc1cc(Nc2nn(Cc3ccccc3)c(=O)c3ccccc23)n[nH]1 | > 1000
Cc1cc(Nc2nn(C(C)C)c(=O)c3ccccc23)n[nH]1 | > 1000
Cc1cc(Nc2nn(Cc3ccc(F)cc3)c(=O)c3ccccc23)n[nH]1 | > 1000
COc1ccc(C(=O)Cn2nc(Nc3cc(C)[nH]n3)c3ccccc3c2=O)cc1 | > 1000
Cc1cc(Nc2nn(CC(=O)c3ccccc3)c(=O)c3ccccc23)n[nH]1 | > 1000

Other lines, results leading:

Selectivity ratio | Compound
> 1000 | Cc1cc(Nc2n[nH]c(=O)c3ccccc23)n[nH]1
> 1000 | Cc1cc(Nc2nn(CC(F)(F)F)c(=O)c3ccccc23)n[nH]1
